Each structure is given as a SMILES string.
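Also: active if original authors judged signal statistically different from baseline.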

The target in this experiment is T1, OR2M3 (Homo sapiens) (UniProt Q8NG83).
T1 sequence (whole entry): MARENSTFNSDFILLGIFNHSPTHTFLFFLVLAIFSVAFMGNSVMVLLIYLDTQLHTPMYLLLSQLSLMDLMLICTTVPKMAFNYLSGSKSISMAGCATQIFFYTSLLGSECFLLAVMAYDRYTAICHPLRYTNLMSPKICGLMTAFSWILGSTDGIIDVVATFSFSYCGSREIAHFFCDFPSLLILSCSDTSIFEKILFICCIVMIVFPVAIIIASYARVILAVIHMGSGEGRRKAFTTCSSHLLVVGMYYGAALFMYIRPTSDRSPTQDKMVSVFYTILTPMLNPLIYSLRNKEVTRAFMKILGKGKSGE
The settings on record: stereoisomer not certain. The method, boiled down: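 Each receptor–molecule pair is labelled responsive or non-responsive (inactive) according to whether the original authors judged the measured signal statistically different from baseline. The data were taken from the main text and supplementary material of published papers and checked for typos and inconsistencies. Assay methods differed by source, with transient luciferase assays in mammalian cell lines being common.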
For the molecule `CCCCCCCC1CCCC(=O)O1` (configuration not stated), the “odorant receptor agonist call” value was “inactive”.

In the case of `CCCc1ccc(O)c(OC)c1`, the “odorant receptor agonist call” value was “inactive”.

For `CCCC(O)CC(=O)OCC` (configuration not stated), the “odorant receptor agonist call” value was “inactive”.

In the case of `CCC=CCCOC(C)=O`, the “odorant receptor agonist call” value was “inactive”.

`COCCC(C)(C)S`: the “odorant receptor agonist call” value was “inactive”.

Take `CCC(=O)C(C)=O`: the “odorant receptor agonist call” value is “inactive”.

For `CCc1ncc(C)nc1CC`, the “odorant receptor agonist call” value is “inactive”.

In the case of `CCCCC1OC(=O)CC1C` (configuration not stated), the “odorant receptor agonist call” value was “inactive”.

In the case of `CCOC(=O)CCC(C)C`, the “odorant receptor agonist call” value was “inactive”.

Turning to `CCCCCC=CC=CC=O`, the “odorant receptor agonist call” value is “inactive”.

For `CC(=O)c1cnccn1`, the “odorant receptor agonist call” value is “inactive”.

Turning to `Cc1ccc(O)cc1`, the “odorant receptor agonist call” value is “inactive”.

Turning to `CC=CC(=O)C1=C(C)C=CCC1(C)C`, the “odorant receptor agonist call” value was “inactive”.

For `CCOC(C)=O`, the “odorant receptor agonist call” value was “inactive”.

For the molecule `CC(=O)c1ccccc1N`, the “odorant receptor agonist call” value was “inactive”.

With `CCOC(=O)c1ccccc1`, the “odorant receptor agonist call” value is “inactive”.

As to `CCCCC=CC=O`, the “odorant receptor agonist call” value was “inactive”.

For `C=Cc1ccc(O)cc1`, the “odorant receptor agonist call” value is “inactive”.

With `CC(=O)OCCC(C)C`, the “odorant receptor agonist call” value was “inactive”.

As to `CCC(=O)C(C)S` (configuration not stated), the “odorant receptor agonist call” value is “inactive”.

As for `CCC(C)C(=O)OC` (configuration not stated), the “odorant receptor agonist call” value was “inactive”.

In the case of `CCCSSSCCC`, the “odorant receptor agonist call” value was “inactive”.

In the case of `CCO`, the “odorant receptor agonist call” value is “inactive”.

With `COc1ccc(C)cc1O`, the “odorant receptor agonist call” value was “inactive”.

Take `Cc1occc(=O)c1O`: the “odorant receptor agonist call” value is “inactive”.

As for `SCCc1ccccc1`, the “odorant receptor agonist call” value was “inactive”.

With `CCC=CCCC=O`, the “odorant receptor agonist call” value was “inactive”.

With `CC(C)CO`, the “odorant receptor agonist call” value was “inactive”.

For `CCc1cccc(O)c1`, the “odorant receptor agonist call” value is “inactive”.

For `CC(S)C(C)CO` (configuration not stated), the “odorant receptor agonist call” value was “active”.

Consider `CC(=O)C=CC1=C(C)CCCC1(C)C`, for which the “odorant receptor agonist call” value was “inactive”.

Turning to `OCC=Cc1ccccc1`, the “odorant receptor agonist call” value was “inactive”.

For the molecule `CCCCCCCCC=CC=O`, the “odorant receptor agonist call” value is “inactive”.

For `Cc1c[nH]c2ccccc12`, the “odorant receptor agonist call” value was “inactive”.

`CCCCCC=CCCC=O`: the “odorant receptor agonist call” value was “inactive”.

Take `CC(C)(S)CCOC=O`: the “odorant receptor agonist call” value is “inactive”.

On to `CCOC(=O)C(C)CC` (configuration not stated), for which the “odorant receptor agonist call” value is “inactive”.

For the origin of these results see the M2OR odorant receptor database.
